Test results from paper PMC11436873 (Nature Communications, 2024).
In brackets after ≈: the same amount, converted by molar mass. Each block holds one compound with its values, some of them ahead of it.

How the values were obtained:
[1] = tested on: C. parvum; assay: NOD SCID gamma mouse model of cryptosporidiosis, fecal parasite shedding by qPCR; assay type: in vivo; conditions: NSG mice
Procedure, shortened: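 Male NSG mice aged 4–5 weeks are infected with C. parvum oocysts. Oral gavage starts 7 (or 14) days post-infection and runs 7 days. Dosing stock in DMSO is diluted into 1% HPMC (5% DMSO final, 100 μL per dose), with a paromomycin control. Fecal shedding per mg feces is measured by qPCR at treatment start, at treatment end and one week later. n = 4 mice per group, mean and SEM.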

[2] = tested on: HCT-8 cells; assay: host cell cytotoxicity, CellTiter AQueous; assay type: cell-based, human
Procedure, shortened: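 HCT-8 cells are grown in RPMI 1640 with 10% heat-inactivated FBS and penicillin/streptomycin at 37 °C, 5% CO2, used at passages 9–39. Confluent (>95%) monolayers get varying compound concentrations for 48 h. MTS reduction is read at 490 nm, blanked against trypsinised wells, and expressed as % viability versus DMSO. TC50 is curve-fitted; the selectivity index is the […].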

[3] = kinetic aqueous solubility
[4] = tested on: 47 human targets; assay: Eurofins SafetyScan47 panel, whole panel; conditions: dose-response up to 30 μM
[5] = target: hERG potassium channel (Homo sapiens, UniProt Q12809); assay: hERG [3H]-dofetilide competitive binding; conditions: probe [3H]-dofetilide
Sequence of hERG potassium channel (Q12809 whole entry): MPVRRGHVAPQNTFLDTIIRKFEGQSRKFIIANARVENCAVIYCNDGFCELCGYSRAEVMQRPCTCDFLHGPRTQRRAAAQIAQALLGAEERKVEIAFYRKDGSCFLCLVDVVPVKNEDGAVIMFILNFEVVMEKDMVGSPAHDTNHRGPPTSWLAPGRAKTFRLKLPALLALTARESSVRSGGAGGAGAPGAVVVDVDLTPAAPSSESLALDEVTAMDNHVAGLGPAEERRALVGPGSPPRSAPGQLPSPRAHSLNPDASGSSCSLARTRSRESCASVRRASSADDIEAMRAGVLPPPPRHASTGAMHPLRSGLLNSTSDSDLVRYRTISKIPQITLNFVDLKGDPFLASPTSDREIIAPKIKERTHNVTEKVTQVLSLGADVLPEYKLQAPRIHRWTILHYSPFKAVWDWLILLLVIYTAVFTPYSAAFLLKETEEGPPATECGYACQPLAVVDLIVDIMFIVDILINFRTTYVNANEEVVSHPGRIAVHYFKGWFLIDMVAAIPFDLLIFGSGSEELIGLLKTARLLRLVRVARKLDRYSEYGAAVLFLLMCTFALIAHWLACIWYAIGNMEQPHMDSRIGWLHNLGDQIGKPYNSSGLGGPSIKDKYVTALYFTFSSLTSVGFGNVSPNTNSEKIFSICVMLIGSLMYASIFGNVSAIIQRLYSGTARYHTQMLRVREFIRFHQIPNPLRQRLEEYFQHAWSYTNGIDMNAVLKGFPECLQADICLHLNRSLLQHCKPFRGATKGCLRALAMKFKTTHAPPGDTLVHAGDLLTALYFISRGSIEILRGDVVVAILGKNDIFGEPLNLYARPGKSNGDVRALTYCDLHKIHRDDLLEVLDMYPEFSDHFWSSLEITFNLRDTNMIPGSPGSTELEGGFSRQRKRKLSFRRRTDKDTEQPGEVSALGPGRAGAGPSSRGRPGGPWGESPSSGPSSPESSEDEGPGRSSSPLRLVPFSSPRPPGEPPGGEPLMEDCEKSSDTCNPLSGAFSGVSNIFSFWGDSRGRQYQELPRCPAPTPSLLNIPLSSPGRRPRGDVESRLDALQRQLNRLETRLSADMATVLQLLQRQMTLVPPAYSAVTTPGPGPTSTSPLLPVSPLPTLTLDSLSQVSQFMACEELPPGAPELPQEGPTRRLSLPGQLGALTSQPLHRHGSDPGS

[6] = tested on: C. parvum; assay: Cryptosporidium rate-of-action assay in HCT-8 cells; assay type: cell-based, Cryptosporidium parvum; conditions: for parasite elimination in rate-of-action assay: nitazoxanide at EC90, highest tolerated concentration
Procedure, shortened: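 HCT-8 monolayers (>90% confluent) are infected with C. parvum sporozoites excysted with 10 mM HCl and then 2 mM taurocholate. […] Cells are fixed, stained with V. villosa lectin and Hoechst, and counted by epifluorescence. Counts are normalised to host nuclei and DMSO wells, then fitted to one-phase exponential decay. Four wells per condition.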

[7] = tested on: C. hominis Tu502 strain; assay: C. hominis growth in HCT-8 cells, same method; assay type: cell-based; conditions: Cryptosporidium hominis, HCT-8, read-out: C. hominis EC50
Procedure, shortened: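 TU502 oocysts, used within 1 month, excysted with 10 mM HCl (10 min, 37 °C) and then 2 mM sodium taurocholate in PBS (10 min, 16 °C). Material from 5500 oocysts/well was added to >95% confluent HCT-8 monolayers (passages 9–39, 37 °C, 5% CO2). Compound went in 3 h post-infection, with nitazoxanide as control. At 48 h, cells were fixed with paraformaldehyde and stained with fluorescein-Vicia villosa lectin plus Hoechst.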

[8] = NSG mouse weights and tolerability during efficacy testing; assay type: in vivo, Mus musculus (NOD SCID gamma mice); conditions: 50 mpk twice daily, 7 days
[9] = tested on: Cryptosporidium; conditions: cited from earlier work
[10] = tested on: C. parvum CpPDE1 Val900Ala; assay: HCT-8 cell growth assay, CRISPR CpPDE1 Val900Ala mutant parasite; assay type: cell-based; conditions: Cryptosporidium parvum, HCT-8, read-out: EC50, CpPDE1 V900A, HCT-8 cell growth assay
[11] = tested on: human PDE-V; conditions: read-out: IC50 for human PDE-V; cited from earlier work

solubility kinetic at 2 h ([3]; PBS, pH 7.4, aqueous buffer, kinetic from dmso stock): 21 µM (≈ 9.93 µg/mL)
SMILES: COc1ccc(CNc2nc(-c3ccc(C(=O)O)cc3)nc3c2c2ccccc2n3C)cc1Cl [PDEi4]
efficacy, 7-day dosing ([1]; 50 mpk twice daily oral): no significant effect
selectivity index ([2]; HCT-8 TC50 vs C. parvum EC50): 100

SMILES: CCc1nn(C)c2nc(-c3ccc(C(=O)O)cc3)nc(NCc3ccc(F)cc3)c12 [PDEi5, 4-(3-ethyl-4-((4-fluorobenzyl)amino)-1-methyl-1H-pyrazolo[3,4-d]pyrimidin-6-yl)benzoic acid]
SafetyScan47 EC50/IC50 for 45 of 47 targets [4]: > 30 µM
inhibition at 10 µM [5]: -14.7%
reduction of parasite shedding after 7 days of treatment ([1]; 50 mpk twice daily oral): ~ 99%
relapse after treatment ([1]; after 7-day dosing): infection relapsed within a week of stopping treatment
toxicity to the HCT-8 cell line ([2]; 100 μM, highest concentration tested): non-toxic
time required for 99.9% parasite reduction ([6]; in the absence of host immune help): ~ 107 h
EC50 [7]: 4.7 µM
solubility kinetic ([3]; aqueous solution, pH 7.4): 200 µM (≈ 81.1 µg/mL)
fall of mean mouse weight in the final days of treatment [8]: ~ 5%

SMILES: CC(=O)Oc1ccccc1C(=O)Nc1ncc([N+](=O)[O-])s1 [nitazoxanide]
parasite elimination in rate-of-action assay [6]: no nitazoxanide-dependent parasite elimination occurred
parasite elimination in rate-of-action assay ([6]; listed as NTZ): No exponential decay curve could be fit
effectiveness in AIDS patients [9]: equivalent to a placebo
effectiveness in children [9]: ~ 56%

SMILES: CCCc1nn(C)c2c(=O)[nH]c(-c3cc(S(=O)(=O)N4CCN(C)CC4)ccc3OCC)nc12 [sildenafil]
EC50 [10]: 14 µM
IC50 [11]: 0.0035 µM
